Measurements as given in PMC6422681 (Science signaling, 2018).
Where a name gives a salt, the structure may show the parent alone.

Tests used:
CXCR4 [1] = molecular target: T1, CXCR4 (Homo sapiens, UniProt P61073); test: Flow cytometry of CXCL12-stimulated CXCR4 endocytosis in Jurkat cells; type: cell-based; conditions: 30 nM CXCL12, antagonist 30 min before
Method in brief: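 Jurkat cells (1×10^5), serum-starved 6 hours, got vehicle or antagonist 30 min before 30 nM CXCL12. At set times, washed three times in ice-cold PBS/1% BSA, stained 20 min with PE-anti-CXCR4 (4G10 or 12G5) or isotype controls, and fixed in 4% paraformaldehyde. Surface CXCR4 read by flow cytometry against CXCL12 alone. Means ± SD; three experiments in triplicate.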

CXCR4 [2] = test: PRESTO-Tango assay of BA2 recruitment to CXCR4; type: cell-based; conditions: HTLA cells, increasing CXCL12 with 1 μM AMD3100 or 10 μM X4-2-6, 1 hour, 37°C
Method in brief: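 HTLA cells were lipofected with Tango plasmids. After one day they were plated on poly-L-lysine-coated wells and allowed to attach 4 h before treatment with CXCL12 plus vehicle or test compound. Read-out was luminescence after adding a 1:5 mix of Bright-Glo with HBSS/20 mM Hepes and incubating at room temperature.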

CXCR4 [3] = molecular target: T1, CXCR4; test: CXCR4 phosphorylation assay; type: cell-based; conditions: Jurkat cells, 1 μM AMD3100 or 10 μM X4-2-6 for 30 min, then 30 nM CXCL12 for 30 min
CXCR4 [4] = molecular target: T1, CXCR4; test: Transwell chemotaxis of Jurkat cells toward CXCL12; type: cell-based; conditions: Jurkat cells treated 1 hour with 80 μM dynasore, 30 nM CXCL12
CXCR4 [5] = molecular target: T1, CXCR4; test: Flow cytometry of CXCR4 cell surface expression on Jurkat cells; type: cell-based
Gαi = test: GTP loading of Gαi; type: cell-based, human; conditions: Jurkat cells
CXCR4 [6] = molecular target: T1, CXCR4; test: cAMP concentration by ELISA in Jurkat cells; type: cell-based; conditions: 100 μM forskolin, 30 nM CXCL12
Method in brief: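 Jurkat cells (5×10^6), serum-starved 6 hours in RPMI 1640 with penicillin-streptomycin and L-glutamine. Steps: 100 μM forskolin or vehicle 30 min; then vehicle or antagonists 30 min; then 30 nM CXCL12 30 min. cAMP measured in lysates by direct ELISA; relative change calculated. Means ± SD of three independent experiments, six replicates per condition.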

ERK1/2 = ERK1/2 phosphorylation assay; type: cell-based, human; conditions: Jurkat cells, 30 nM CXCL12, time points up to 30 min
CXCR4 [7] = molecular target: T1, CXCR4; conditions: Jurkat cells, 72 hours, fig. S1

T1 sequence (P61073 whole entry): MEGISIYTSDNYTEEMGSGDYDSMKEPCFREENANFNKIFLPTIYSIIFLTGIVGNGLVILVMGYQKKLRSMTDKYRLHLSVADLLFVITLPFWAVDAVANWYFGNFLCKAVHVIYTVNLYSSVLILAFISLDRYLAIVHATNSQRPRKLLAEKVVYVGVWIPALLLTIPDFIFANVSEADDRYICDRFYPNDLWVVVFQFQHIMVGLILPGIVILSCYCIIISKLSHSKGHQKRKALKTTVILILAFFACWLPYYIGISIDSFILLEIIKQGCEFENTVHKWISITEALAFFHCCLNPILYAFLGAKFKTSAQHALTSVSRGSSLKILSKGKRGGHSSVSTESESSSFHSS

Row | increase of CXCL12 EC50 for BA2 recruitment (CXCR4 [2]) | potency of AMD3100 to inhibit chemotaxis after dynasore treatment (CXCR4 [4]) | CXCR4 cell surface expression after prolonged exposure (CXCR4 [5]; 72 hours, compared to vehicle-treated cells) | total CXCR4 protein amount (CXCR4 [7]) | CXCR4 cell surface expression after dynasore (CXCR4 [5]; 80 μM dynasore for 1 hour, antibody clone 4G10) | Compound | CXCL12-mediated CXCR4 internalization (endocytosis) (CXCR4 [1]) | phosphorylation of Ser324/325 or Ser339 in the C terminus of CXCR4 (CXCR4 [3]) | amount of Gαi-GTP in CXCL12-treated cells (Gαi) | cAMP amounts in forskolin and CXCL12 treated cells (CXCR4 [6]) | pERK1/2 (Thr202/Tyr204) generation after CXCL12 (ERK1/2)
1 | more than 3500 fold | reduced potency | increased cell surface CXCR4 expression | increased the total CXCR4 protein amount | – | c1cc(CN2CCCNCCNCCCNCC2)ccc1CN1CCCNCCNCCCNCC1 [AMD3100, AMD3100 octahydrochloride hydrate] | inhibited CXCL12-mediated receptor internalization | inhibited this posttranslational modification | reduced the amount of Gαi-GTP | returned cAMP amounts to those observed in cells treated with forskolin alone | inhibited both early and late peaks in pERK1/2 generation
2 | – | – | – | – | – | Nn1cnc2scc(-c3ccc(Cc4ccccc4)cc3)c2c1=O [barbadin] | – | – | – | – | increased the early and late peaks in pERK1/2 abundance
3 | – | – | – | – | increased CXCR4 cell surface expression | O=C(N/N=C/c1ccc(O)c(O)c1)c1cc2ccccc2cc1O [dynasore] | – | – | – | – | –
